# Measured values reported in ChEMBL document CHEMBL5678799 (Biochem J, 2009).
# The source made the active and inactive calls. The rule behind the calls is not given here.
# Key:
# mTORC1 (Homo sapiens) [1] = biological target: T1, mTORC1 (Homo sapiens) (UniProt P42345+Q8N122+Q9BVC4); conditions: HEK293, dose 100-300 nM, time 30.0 min
# [2] = biological target: Mitogen-activated protein kinase 8 (Homo sapiens) (UniProt P45983); test: Inhibition of recombinant human His6-tagged JNK1alpha1 (1 to 384 residues) expressed in baculovirus infected Sf21 cells assessed as remaining activity at 10 uM using ATF2 as substrate incubated for 30 mins in presence of [gamma-33P]ATP by filter binding method relative to control
# Chain of Mitogen-activated protein kinase 8 (Homo sapiens) (P45983 whole entry, the tested form may be a part): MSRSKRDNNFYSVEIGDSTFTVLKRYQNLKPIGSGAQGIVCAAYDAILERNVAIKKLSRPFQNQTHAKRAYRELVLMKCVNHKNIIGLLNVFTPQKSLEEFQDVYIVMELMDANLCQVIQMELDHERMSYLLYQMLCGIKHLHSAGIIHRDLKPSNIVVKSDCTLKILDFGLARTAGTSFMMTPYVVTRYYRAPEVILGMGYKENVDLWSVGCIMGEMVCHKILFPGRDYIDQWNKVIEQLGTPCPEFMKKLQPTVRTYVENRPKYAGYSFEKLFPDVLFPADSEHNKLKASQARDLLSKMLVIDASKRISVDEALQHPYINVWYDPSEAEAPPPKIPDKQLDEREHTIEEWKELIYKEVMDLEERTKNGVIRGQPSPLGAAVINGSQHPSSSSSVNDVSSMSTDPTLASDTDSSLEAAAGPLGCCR
# Summary of the method: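 Robotic radiometric panel assay, 30 min at room temperature (21 °C), with 10 mM magnesium acetate. […] Compound at 1 or 10 µM. Residual activity expressed relative to compound-free control; triplicate average ± S.D.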
# mTORC1 (Homo sapiens) [3] = biological target: T1, mTORC1 (Homo sapiens); conditions: HEK293, dose 30-1000 nM, time 30.0 min
# [4] = biological target: Tyrosine-protein kinase CSK (Homo sapiens) (UniProt P41240); test: Inhibition of recombinant human N-terminal GST-tagged CSK (1 to 450 residues) expressed in Escherichia coli assessed as remaining activity at 10 uM Cdc2 peptide as substrate incubated for 30 mins in presence of [gamma-33P]ATP by filter binding method relative to control
# Chain of Tyrosine-protein kinase CSK (Homo sapiens) (P41240 2-450 limits assumed): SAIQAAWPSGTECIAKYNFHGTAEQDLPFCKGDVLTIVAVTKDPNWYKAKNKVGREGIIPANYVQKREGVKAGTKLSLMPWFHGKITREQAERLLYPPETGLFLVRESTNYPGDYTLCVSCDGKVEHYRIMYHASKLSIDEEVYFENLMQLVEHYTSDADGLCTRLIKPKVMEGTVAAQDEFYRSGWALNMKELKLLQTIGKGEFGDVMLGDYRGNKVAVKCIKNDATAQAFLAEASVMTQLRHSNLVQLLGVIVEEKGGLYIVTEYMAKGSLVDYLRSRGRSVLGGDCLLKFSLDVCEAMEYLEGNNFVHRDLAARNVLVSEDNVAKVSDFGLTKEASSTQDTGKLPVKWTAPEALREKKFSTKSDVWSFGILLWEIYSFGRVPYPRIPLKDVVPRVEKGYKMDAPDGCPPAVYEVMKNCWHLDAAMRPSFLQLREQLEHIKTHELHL
# Summary of the method: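 Incubations ran robotically for 30 min at room temperature (21 °C) under linear conditions. Results are percent activity remaining versus controls without compound, as the mean of triplicates ± S.D.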
# [5] = biological target: Serine/threonine-protein kinase mTOR (Mus musculus) (UniProt Q9JLN9); test: Inhibition of mTOR in MEF cells assessed as reduction in 4E-BP1 phosphorylation at S65 residues at 1 uM incubated for 30 mins by immunoblot analysis; type: cell-based
# Summary of the method: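 HEK-293 cells or MEFs cultured in 10% serum and treated 30 min with inhibitor. Lysed in Tris lysis buffer. Lysates immunoblotted for 4E-BP1 phosphorylated at Thr37/Thr46 and Ser65, with mobility shift noted. Three experiments.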
# [6] = biological target: Myosin light chain kinase (Homo sapiens) (UniProt Q32MK0); test: Inhibition of MLCK (unknown origin) assessed as remaining activity at 10 uM relative to control
# Summary of the method: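 Profiling-centre panel assay performed robotically at 21 °C for 30 min, linear with time and enzyme. […] Values are percent of compound-free control activity, the mean of triplicates ± S.D.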
# [7] = biological target: Ephrin type-A receptor 2 (Homo sapiens) (UniProt P29317); test: Inhibition of recombinant human N-terminal GST-tagged EPHA2 (591 to 976 residues) expressed in Escherichia coli assessed as remaining activity at 1 uM using Poly (Glu,Tyr) as substrate incubated for 30 mins in presence of [gamma-33P]ATP by filter binding method relative to control
# Summary of the method: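 Run robotically for 30 min at 21 °C under linear conditions. Compound at 1 or 10 µM. Percentage activity remaining versus control without compound, triplicate mean ± S.D.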
# [8] = biological target: Phosphatidylinositol 4-phosphate 3-kinase C2 domain-containing subunit beta (Homo sapiens) (UniProt O00750); test: Inhibition of PI3KC2beta (unknown origin) assessed as remaining activity at 1 uM using phosphatidylinositol as substrate incubated for 30 mins in presence of ATP relative to control
# Summary of the method: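 PI3KC2β assayed with 20 μM phosphatidylinositol, 0.2 mM ATP, 2 mM MgCl2, in Tris/HCl pH 7.5 with CHAPS, 30 min at room temperature. Stopped with EDTA, product detected by time-resolved FRET competition with PtdIns3P–biotin and SGK PX domain. Activity as % of no-compound control, triplicate.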
# [9] = biological target: Mitogen-activated protein kinase 9 (Homo sapiens) (UniProt P45984); test: Inhibition of recombinant human N-terminal His6-tagged JNK2alpha2 (1 to 424 residues) expressed in baculovirus infected Sf21 cells assessed as remaining activity at 1 uM using ATF2 as substrate incubated for 30 mins in presence of [gamma-33P]ATP by filter binding method relative to control
# [10] = biological target: Mitogen-activated protein kinase 3 (Homo sapiens) (UniProt P27361); test: Inhibition of recombinant human N-terminal GST-tagged ERK1 (2 to 379 residues) expressed in Escherichia coli assessed as remaining activity at 10 uM using MBP as substrate incubated for 30 mins in presence of [gamma-33P]ATP by filter binding method relative to control
# Chain of Mitogen-activated protein kinase 3 (Homo sapiens) (P27361 whole entry, the tested form may be a part): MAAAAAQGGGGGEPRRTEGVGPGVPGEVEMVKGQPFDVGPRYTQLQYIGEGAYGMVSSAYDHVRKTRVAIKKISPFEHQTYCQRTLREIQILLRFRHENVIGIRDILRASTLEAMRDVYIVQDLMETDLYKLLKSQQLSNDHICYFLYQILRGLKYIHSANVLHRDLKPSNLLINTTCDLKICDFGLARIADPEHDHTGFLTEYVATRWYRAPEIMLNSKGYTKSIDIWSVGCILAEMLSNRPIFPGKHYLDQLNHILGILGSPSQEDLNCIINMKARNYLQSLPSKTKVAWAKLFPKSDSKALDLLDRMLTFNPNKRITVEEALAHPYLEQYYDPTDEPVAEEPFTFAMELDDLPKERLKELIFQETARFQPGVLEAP
# Summary of the method: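 Kinase panel run robotically at 21 °C for 30 min, linear in time and enzyme. […] Compound tested at 1 or 10 µM. Activity given as percentage of incubations without compound, mean of triplicates ± S.D.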
# [11] = biological target: Serine/threonine-protein kinase PLK1 (Homo sapiens) (UniProt P53350); test: Inhibition of recombinant human N-terminal His6-tagged PLK1 (1 to 603 residues) expressed in baculovirus infected Sf21 cells assessed as remaining activity at 10 uM using ISDELMDATFADQEAKKK as substrate incubated for 30 mins in presence of [gamma-33P]ATP by filter binding method relative to control
# Chain of Serine/threonine-protein kinase PLK1 (Homo sapiens) (P53350 whole entry, the tested form may be a part): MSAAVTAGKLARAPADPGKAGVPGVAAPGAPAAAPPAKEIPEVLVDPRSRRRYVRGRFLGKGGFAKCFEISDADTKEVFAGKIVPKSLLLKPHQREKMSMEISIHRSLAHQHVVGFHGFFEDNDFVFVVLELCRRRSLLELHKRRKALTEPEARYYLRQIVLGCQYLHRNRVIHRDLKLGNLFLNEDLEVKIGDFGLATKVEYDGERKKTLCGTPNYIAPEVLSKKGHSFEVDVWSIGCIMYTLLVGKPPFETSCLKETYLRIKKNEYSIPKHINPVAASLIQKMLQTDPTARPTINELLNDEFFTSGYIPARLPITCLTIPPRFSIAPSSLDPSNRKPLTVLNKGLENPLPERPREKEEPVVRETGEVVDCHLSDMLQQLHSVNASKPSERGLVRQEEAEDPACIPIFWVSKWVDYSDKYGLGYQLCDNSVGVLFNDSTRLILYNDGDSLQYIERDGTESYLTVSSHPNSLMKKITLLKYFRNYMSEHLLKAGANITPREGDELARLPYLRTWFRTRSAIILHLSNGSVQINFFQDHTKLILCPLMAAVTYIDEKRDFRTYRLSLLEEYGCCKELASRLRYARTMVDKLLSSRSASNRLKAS
# Summary of the method: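 Radiometric panel assay run robotically at 21 °C for 30 min, linear in time and enzyme. […] Activity is expressed as percentage of the compound-omitted control, averaged from triplicates ± S.D.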
# [12] = biological target: Sphingosine kinase 2 (Homo sapiens) (UniProt Q9NRA0); test: Inhibition of SPHK2 (unknown origin) assessed as remaining activity at 10 uM using sphingosine as substrate incubated for 30 mins in presence of ATP relative to control
# Chain of Sphingosine kinase 2 (Homo sapiens) (Q9NRA0 whole entry): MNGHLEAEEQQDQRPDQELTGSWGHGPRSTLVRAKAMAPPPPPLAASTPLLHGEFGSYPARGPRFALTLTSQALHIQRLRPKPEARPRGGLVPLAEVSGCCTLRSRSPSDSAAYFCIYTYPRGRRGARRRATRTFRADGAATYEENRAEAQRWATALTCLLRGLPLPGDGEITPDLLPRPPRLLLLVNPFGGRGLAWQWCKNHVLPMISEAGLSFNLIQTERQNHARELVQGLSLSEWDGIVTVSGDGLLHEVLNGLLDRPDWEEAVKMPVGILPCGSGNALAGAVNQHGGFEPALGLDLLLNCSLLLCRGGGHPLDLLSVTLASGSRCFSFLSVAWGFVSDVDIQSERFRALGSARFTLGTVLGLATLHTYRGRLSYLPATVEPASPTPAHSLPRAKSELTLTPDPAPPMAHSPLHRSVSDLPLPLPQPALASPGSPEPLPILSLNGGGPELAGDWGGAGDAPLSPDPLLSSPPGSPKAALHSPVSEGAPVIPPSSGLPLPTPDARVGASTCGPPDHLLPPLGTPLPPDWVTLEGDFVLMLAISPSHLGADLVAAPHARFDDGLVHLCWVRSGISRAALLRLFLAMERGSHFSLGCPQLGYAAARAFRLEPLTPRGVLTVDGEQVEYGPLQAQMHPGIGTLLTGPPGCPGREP
# Summary of the method: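 SPHK2 reaction: 10 μM sphingosine, 1 μM ATP, 50 mM Tris/HCl pH 7.5, 200 mM KCl, 5 mM MgCl2, 1 mM EGTA, 1 mM DTT, 30 min at room temperature. Kinase-Glo Plus luminescence read-out. Percentage of control activity, triplicate.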
# [13] = biological target: Mitogen-activated protein kinase 15 (Homo sapiens) (UniProt Q8TD08); test: Inhibition of recombinant human N-terminal His6-tagged ERK8 (2 to 544 residues) expressed in baculovirus infected Sf21 cells assessed as remaining activity at 1 uM using MBP as substrate incubated for 30 mins in presence of [gamma-33P]ATP by filter binding method relative to control
# Summary of the method: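 Radiometric kinase panel run robotically at room temperature (21 °C) for 30 min, linear in time and enzyme. […] Activity is expressed as percent of control without compound, from triplicate determinations ± S.D.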
# mTORC1 (Homo sapiens) [14] = biological target: T1, mTORC1 (Homo sapiens); conditions: HEK293, dose 30.0 nM, time 30.0 min
# [15] = biological target: Mitogen-activated protein kinase; ERK1/ERK2 (Homo sapiens) (UniProt P27361+P28482); test: Inhibition of ERK1/2 in serum starved/PMA-stimulated HEK293 cells assessed as reduction in RSK phosphorylation at S227 residues at 1 uM incubated for 30 mins by immunoblot analysis; type: cell-based
# Chain of Mitogen-activated protein kinase; ERK1/ERK2 (Homo sapiens) (P27361 whole entry, looked up): as the sequence (P27361 whole entry, the tested form may be a part) above
# Chain of Mitogen-activated protein kinase; ERK1/ERK2 (Homo sapiens) (P28482 whole entry, looked up): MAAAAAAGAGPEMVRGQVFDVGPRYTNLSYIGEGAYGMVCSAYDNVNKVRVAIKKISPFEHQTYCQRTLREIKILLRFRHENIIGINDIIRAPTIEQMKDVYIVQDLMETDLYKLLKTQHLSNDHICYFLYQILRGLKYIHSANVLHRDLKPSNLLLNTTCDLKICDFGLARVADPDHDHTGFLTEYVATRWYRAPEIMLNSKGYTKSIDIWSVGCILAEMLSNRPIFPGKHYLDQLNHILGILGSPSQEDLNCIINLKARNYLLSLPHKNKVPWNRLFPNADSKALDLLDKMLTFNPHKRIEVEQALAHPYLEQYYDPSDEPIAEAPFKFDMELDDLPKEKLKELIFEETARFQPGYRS
# T1 sequence (Q8N122 whole entry, looked up, other chains not shown, the tested form may be a part): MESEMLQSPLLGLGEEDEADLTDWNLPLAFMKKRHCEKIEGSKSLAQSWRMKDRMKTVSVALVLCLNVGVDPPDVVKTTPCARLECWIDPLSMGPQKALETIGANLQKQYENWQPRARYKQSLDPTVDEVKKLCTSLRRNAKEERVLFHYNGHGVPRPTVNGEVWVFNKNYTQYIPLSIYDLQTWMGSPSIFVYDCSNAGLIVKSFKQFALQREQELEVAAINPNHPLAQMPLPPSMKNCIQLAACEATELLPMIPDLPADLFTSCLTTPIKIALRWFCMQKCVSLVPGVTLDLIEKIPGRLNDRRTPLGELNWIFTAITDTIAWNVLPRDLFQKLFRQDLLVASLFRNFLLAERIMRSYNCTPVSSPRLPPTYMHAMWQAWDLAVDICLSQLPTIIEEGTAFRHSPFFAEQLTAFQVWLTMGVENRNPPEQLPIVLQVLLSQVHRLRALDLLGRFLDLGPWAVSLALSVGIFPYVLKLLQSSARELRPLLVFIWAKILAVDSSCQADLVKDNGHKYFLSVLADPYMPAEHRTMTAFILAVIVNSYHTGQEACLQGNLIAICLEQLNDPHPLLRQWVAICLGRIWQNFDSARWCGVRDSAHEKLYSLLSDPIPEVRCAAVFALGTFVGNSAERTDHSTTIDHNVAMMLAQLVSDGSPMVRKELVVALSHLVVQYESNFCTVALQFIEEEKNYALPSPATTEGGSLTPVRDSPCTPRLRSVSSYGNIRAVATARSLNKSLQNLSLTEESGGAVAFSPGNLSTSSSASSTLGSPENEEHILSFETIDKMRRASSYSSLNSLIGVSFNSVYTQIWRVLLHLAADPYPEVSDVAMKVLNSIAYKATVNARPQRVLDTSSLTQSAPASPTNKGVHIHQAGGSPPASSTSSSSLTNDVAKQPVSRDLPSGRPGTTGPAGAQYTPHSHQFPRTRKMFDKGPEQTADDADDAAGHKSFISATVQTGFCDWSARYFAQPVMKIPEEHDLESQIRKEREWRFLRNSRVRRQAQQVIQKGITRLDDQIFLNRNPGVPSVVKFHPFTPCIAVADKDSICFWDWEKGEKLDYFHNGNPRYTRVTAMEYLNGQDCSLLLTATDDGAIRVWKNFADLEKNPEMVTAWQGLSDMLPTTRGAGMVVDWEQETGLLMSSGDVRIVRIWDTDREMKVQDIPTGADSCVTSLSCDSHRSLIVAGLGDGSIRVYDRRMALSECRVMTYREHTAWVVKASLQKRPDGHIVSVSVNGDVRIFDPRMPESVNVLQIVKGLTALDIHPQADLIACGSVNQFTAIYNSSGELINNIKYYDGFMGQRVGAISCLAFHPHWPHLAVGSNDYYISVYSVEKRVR
# T1 sequence (Q9BVC4 whole entry, looked up, other chains not shown, the tested form may be a part): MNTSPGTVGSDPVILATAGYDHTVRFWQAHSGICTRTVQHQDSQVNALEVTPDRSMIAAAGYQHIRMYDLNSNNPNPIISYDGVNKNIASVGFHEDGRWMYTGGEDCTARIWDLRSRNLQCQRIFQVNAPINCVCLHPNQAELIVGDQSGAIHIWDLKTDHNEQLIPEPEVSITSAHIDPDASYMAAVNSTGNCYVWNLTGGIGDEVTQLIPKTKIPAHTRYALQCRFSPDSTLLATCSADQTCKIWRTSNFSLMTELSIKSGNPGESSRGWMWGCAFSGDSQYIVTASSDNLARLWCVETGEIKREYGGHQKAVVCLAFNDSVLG
smiles,measurement,setting,value
COc1ccc(-c2ccc3c(N4CCOCC4)nc(N4C[C@@H](C)O[C@@H](C)C4)nc3n2)cc1CO [Ku-0063794],inhibition,mTORC1 (Homo sapiens) [1],100%
same,Activity,[2],93%
same,inhibition,mTORC1 (Homo sapiens) [3],Dose-Dependent Effect
same,Activity,[4],99%
same,inhibition,[5],Active
same,Activity,[6],104%
same,Activity,[7],108%
same,Activity,[8],126%
same,Activity,[9],101%
same,Activity,[10],87%
same,Activity,[11],94%
same,Activity,[12],116%
same,Activity,[13],88%
same,inhibition,mTORC1 (Homo sapiens) [14],Active
same,inhibition,[15],inactive
